Measured values from ChEMBL document CHEMBL3784997 (J Med Chem, 2016).

How the values were obtained:
Adenosine receptor A2b [1] = biological target: T1, Adenosine receptor A2b (Homo sapiens, UniProt P29275); assay: Displacement of [3H]OSIP339391 from human recombinant Adenosine A2B receptor expressed in HEK293 cells after 60 mins; format: cell-based
T1 sequence (P29275 whole entry): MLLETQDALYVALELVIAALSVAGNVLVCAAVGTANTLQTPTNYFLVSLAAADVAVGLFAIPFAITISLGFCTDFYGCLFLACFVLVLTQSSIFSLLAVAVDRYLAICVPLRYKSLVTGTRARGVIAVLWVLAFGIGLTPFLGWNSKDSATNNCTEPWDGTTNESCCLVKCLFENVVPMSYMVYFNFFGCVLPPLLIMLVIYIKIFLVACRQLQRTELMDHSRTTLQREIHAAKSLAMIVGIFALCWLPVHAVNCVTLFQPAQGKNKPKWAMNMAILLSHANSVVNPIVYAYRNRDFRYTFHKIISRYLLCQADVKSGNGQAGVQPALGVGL

[2] = biological target: T2, Adenosine receptor A1 (Homo sapiens) (UniProt P30542); assay: Displacement of [3H]DPCPX from human Adenosine A1 receptor expressed in CHO cells at 1 uM after 60 mins; format: cell-based
T2 sequence (whole entry): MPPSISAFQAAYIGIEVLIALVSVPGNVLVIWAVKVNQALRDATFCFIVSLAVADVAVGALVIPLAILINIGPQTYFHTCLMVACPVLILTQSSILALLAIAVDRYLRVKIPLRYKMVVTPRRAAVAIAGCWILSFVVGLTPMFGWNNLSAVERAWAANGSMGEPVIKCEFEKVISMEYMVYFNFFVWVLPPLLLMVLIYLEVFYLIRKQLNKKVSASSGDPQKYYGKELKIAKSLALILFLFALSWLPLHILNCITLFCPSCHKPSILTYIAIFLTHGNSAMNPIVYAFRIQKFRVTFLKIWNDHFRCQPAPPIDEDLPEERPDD
Procedure, shortened: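 Competition binding on membranes from CHO cells expressing human A1, labelled with 2 nM [3H]DPCPX. Non-specific binding was defined with 10 µM R-PIA, and incubation was at 25 °C for 60 min. The value is percent inhibition of specific binding at 1 µM test compound (n = 2, average).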

[3] = biological target: Adenosine receptor A2a (Homo sapiens) (UniProt P29274); assay: Displacement of [3H]ZM241385 from human Adenosine A2A receptor expressed in HeLa cells at 1 uM after 30 mins; format: cell-based
Procedure, shortened: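 Membranes from HeLa cells expressing human A2A were labelled with 3 nM [3H]ZM241385, with non-specific binding defined by 50 µM NECA, and incubated at 25 °C for 30 min. The value is percent displacement of specific binding at 1 µM test compound (n = 2).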

[4] = biological target: T3, Adenosine receptor A2b (Homo sapiens) (UniProt P29275); assay: Displacement of [3H]DPCPX from human Adenosine A2B receptor expressed in HEK293 cells at 1 uM after 30 mins; format: cell-based
T3 sequence (whole entry): T1 sequence (P29275 whole entry)
Procedure, shortened: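 Membranes from HEK-293 cells expressing human A2B were labelled with 35 nM [3H]DPCPX, with non-specific binding defined by 400 µM NECA, and incubated at 25 °C for 30 min.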

Adenosine receptor A3 = biological target: T4, Adenosine receptor A3 (Homo sapiens, UniProt P0DMS8); assay: Displacement of [3H]NECA from human Adenosine A3 receptor expressed in HeLa cells after 180 mins
T4 sequence (P0DMS8 whole entry): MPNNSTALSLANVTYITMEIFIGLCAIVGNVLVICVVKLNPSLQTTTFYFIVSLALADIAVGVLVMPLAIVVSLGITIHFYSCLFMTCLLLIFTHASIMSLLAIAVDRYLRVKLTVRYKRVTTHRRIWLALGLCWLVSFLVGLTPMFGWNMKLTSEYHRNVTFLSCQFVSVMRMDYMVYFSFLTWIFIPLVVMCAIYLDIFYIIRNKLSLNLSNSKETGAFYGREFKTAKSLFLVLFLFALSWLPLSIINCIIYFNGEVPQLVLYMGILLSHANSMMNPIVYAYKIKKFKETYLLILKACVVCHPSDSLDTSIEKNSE

Adenosine receptor A2b [5] = biological target: T1, Adenosine receptor A2b; assay: Displacement of [3H]DPCPX from human Adenosine A2B receptor expressed in HEK293 cells after 30 mins; format: cell-based
[6] = biological target: T3, Adenosine receptor A2b (Homo sapiens); assay: Antagonist activity at human Adenosine A2B receptor expressed in HEK293 cells assessed as inhibition of NECA-induced cAMP production preincubated for 15 mins followed by NECA addition measured after 15 mins by enzyme immunoassay; format: functional, cell-based
Procedure, shortened: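 HEK293 cells seeded at 10000 cells/well and grown at 37 °C, 5% CO2 in EMEM F-12 with 10% FCS and 1% L-glutamine. After washing, cells were preincubated 15 min at 37 °C with compound and 30 µM rolipram in EMEM-F12/25 mM HEPES pH 7.4. NECA was then added for 15 min at 37 °C. cAMP was read by enzyme immunoassay after kit lysis; n = 3, each in duplicate.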

[7] = biological target: T5, Adenosine receptor A3 (Homo sapiens) (UniProt P0DMS8); assay: Displacement of [3H]NECA from human Adenosine A3 receptor expressed in HeLa cells at 1 uM after 180 mins
T5 sequence (whole entry): T4 sequence (P0DMS8 whole entry)

Chain of Adenosine receptor A2a (Homo sapiens) (P29274 whole entry): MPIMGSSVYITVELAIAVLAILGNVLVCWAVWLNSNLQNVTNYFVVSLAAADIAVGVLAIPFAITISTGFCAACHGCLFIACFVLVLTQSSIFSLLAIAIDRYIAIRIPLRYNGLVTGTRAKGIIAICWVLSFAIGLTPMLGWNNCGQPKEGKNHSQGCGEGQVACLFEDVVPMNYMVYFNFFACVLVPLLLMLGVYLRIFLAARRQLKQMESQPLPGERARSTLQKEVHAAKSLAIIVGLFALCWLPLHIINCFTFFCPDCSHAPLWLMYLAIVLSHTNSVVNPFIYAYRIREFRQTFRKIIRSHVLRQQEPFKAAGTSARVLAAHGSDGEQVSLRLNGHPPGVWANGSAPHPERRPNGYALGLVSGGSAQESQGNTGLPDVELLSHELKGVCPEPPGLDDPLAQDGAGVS

SMILES | Ki (Adenosine receptor A2b [1]) | Activity [2] | Activity [3] | Activity [4] | Ki (Adenosine receptor A3) | Ki (Adenosine receptor A2b [5]) | Kb [6] | Activity [7]
CC(=O)NCCNc1nc(-c2ccccc2)nc2nc(C(=O)N3CCN(CCCc4ccccc4)CC3)[nH]c12 | 0.5 nM |  |  |  |  |  |  | 
CCOC(=O)C1=C(C)Nc2nccn2C1c1cccs1 (racemic) |  | 2% | 2% | 8% | 4.61 µM |  |  | 
CC1=C(C(=O)OC(C)C)C(c2ccco2)n2ncnc2N1 (racemic) |  | 2% | 5% |  |  | 55.6 nM | 266 nM | 2%
CC1=C(C(=O)OC(C)C)C(c2ccco2)n2c(nc3ccccc32)N1 (racemic) |  | 20% | 25% |  |  |  | 27 nM | 2%
